Bounds are passed on as bounds.

Broadly, the IC50 is the concentration needed to halve the response being measured.

A short description of assay [1]: Inhibition of sheep brain tubulin microtubule assembly by turbidimetry assay. Details: species or system Ovis aries; call rule not given here. In outline:
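Sheep brain tubulin purified by two assembly–disassembly cycles, about 2–3 mg/mL in 0.1 M MES, 0.5 mM MgCl2, 1 mM EGTA, 1 mM GTP, pH 6.6. Compounds in DMSO; incubation 10 min at 37 °C, then 5 min at 0 °C. Assembly followed continuously by turbidity at 350 nm at 37 °C.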

Assay [2] deals with HCT-116. The assay is described as follows: Cytotoxicity against human HCT116 cells after 72 hrs. In kind it is functional, cell-based. To be noted: HCT-116, 72 h. In short, it runs like this:
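Cells seeded at 5 × 10³ per well in growth medium, cultured 24 h, then given compound in DMSO (under 0.1% final). After 72 h incubation, resazurin added for 2 h and fluorescence read (excitation 560 nm). IC50 taken as concentration reducing cell growth by 50% after 72 h treatment.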

For the compound `COc1ccc(/C=C(/c2ccc(OC)c(F)c2)c2cc(OC)c(OC)c(OC)c2)cc1O`, the results for the IC50 result in assay [1] and in assay [2] were “Not Active” and 8 µM, respectively. As for `COCOc1cc(/C=C(/c2ccc(OC)c(OCOC)c2)c2cc(OC)c(OC)c(OC)c2Br)ccc1OC`, the IC50 was 8 µM in assay [1] (read-out: IC50) and above 10 µM in assay [2]. As to `COc1ccc(/C(=C\c2cc(OC)c(OC)c(OC)c2)c2cc(OC)c(OC)c(OC)c2)cc1`, the 50% inhibitory concentration (IC50) entry in assay [1] was “Not Active”; in assay [2], above 10 µM. For `C=C(c1ccc(OC)c(O)c1)c1cc(OC)c(OC)c(OC)c1`, the IC50 in assay [1] (read-out: IC50) worked out at 2.1 µM; in assay [2], 0.002 µM. Turning to `COc1ccc(/C=C(/c2ccc(OC)cc2)c2cc(OC)c(OC)c(OC)c2Br)cc1`, the concentration for half-maximal inhibition (IC50) entry in assay [1] is “Not Active”; in assay [2] it was above 10 µM. With `COc1ccc(/C=C(\c2ccc(OC)cc2)c2cc(OC)c(OC)c(OC)c2)cc1`, the IC50 in assay [1] (read-out: IC50) was 8.1 µM; in assay [2], above 10 µM.

For the compound `COc1ccc(/C=C(/c2ccc(OC)c(O)c2)c2cc(OC)c(OC)c(OC)c2)cc1O`, the concentration for half-maximal inhibition (IC50) in assay [1] (read-out: IC50) came out at 8.5 µM; in assay [2], 5 µM. On to `COc1ccc(/C=C(/c2ccc(C)cc2)c2cc(OC)c(OC)c(OC)c2)cc1O`, for which the half-inhibitory concentration (IC50) result in assay [1] was “Not Active”; in assay [2], 3 µM. With `COc1ccc(/C(=C/c2ccc(OC)c(O[Si](C)(C)C(C)(C)C)c2)c2cc(OC)c(OC)c(OC)c2Br)cc1`, the half-inhibitory concentration (IC50) entry in assay [1] was “Not Active”; in assay [2], above 10 µM. For `COc1ccc(/C=C(/c2ccc(OC)cc2)c2cc(OC)c(OC)c(OC)c2)cc1`, the IC50 in assay [1] (read-out: IC50) was 8 µM; in assay [2], above 10 µM. In the case of `COc1ccc(/C(=C\c2cc(OC)c(OC)c(OC)c2)c2cc(OC)c(OC)c(OC)c2)c(Br)c1`, the IC50 entry in assay [1] is “Not Active”; in assay [2] it was above 10 µM.

Regarding `COc1ccc(/C(=C/c2ccc(OC)c(O)c2)c2cc(OC)c(OC)c(OC)c2)cc1`, the half-maximal inhibitory concentration (IC50) in assay [1] (read-out: IC50) was 7.8 µM; in assay [2], above 10 µM. On to `COc1ccc(/C=C\c2cc(OC)c(OC)c(OC)c2)cc1O` [COMBRETASTATIN A4], for which, in assay [2], the half-inhibitory concentration (IC50) came to 0.002 µM. As for `COc1ccc(/C=C(\c2cc(OC)c(OC)c(OC)c2)c2ccc3ccccc3c2)cc1O`, the values for the IC50 result in assay [1] and in assay [2] were “Not Active” and 8 µM, respectively.

Source of the values: ChEMBL document CHEMBL1240468, “Regioselective hydrostannation of diarylalkynes directed by a labile ortho bromine atom: an easy access to stereodefined triarylolefins, hybrids of combretastatin A-4 and isocombretastatin A-4” (Eur J Med Chem, 2010).
